Measurements from ChEMBL document CHEMBL1142011, “Discovery of an exceptionally potent and selective class of fatty acid amide hydrolase inhibitors enlisting proteome-wide selectivity screening: concurrent optimization of enzyme inhibitor potency and selectivity” (Bioorg Med Chem Lett, 2005).
Where “and” joins values, the source holds several entries; their conditions need not be identical. Equal entries are not always repeated.

Assays:
Liver carboxylesterase 1 = biological target: T1, Liver carboxylesterase 1 (Homo sapiens, UniProt P23141); assay: Inhibitory concentration of triacylgylcerol hydrolase using FP-Rh radioligand
T1 sequence (P23141 whole entry): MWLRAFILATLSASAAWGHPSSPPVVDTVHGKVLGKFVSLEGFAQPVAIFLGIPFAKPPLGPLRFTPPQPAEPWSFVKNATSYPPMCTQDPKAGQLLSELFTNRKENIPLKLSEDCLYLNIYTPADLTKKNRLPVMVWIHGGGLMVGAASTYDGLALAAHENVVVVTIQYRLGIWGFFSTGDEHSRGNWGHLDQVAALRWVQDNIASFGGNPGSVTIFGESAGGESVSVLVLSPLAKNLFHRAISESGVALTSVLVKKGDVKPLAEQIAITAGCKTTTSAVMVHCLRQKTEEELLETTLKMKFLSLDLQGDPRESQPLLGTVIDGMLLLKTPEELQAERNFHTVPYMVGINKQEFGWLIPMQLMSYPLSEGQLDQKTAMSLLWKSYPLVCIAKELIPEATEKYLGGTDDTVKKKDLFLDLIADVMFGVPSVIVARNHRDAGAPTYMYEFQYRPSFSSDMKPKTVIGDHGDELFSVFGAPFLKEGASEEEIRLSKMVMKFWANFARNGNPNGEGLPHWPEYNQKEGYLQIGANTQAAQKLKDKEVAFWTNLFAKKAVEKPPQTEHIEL
In short: (§1)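 Competitive activity-based profiling of native membrane proteomes (brain, heart) with no purified enzyme or substrate. Proteome was incubated with rhodamine-tagged fluorophosphonate (FP-Rh) across systematically varied inhibitor concentrations under kinetically controlled conditions. Labeled serine hydrolases were resolved by SDS-PAGE and fluorescence-detected. Loss of band labeling gave IC50 for each enzyme.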

[1] = Concentration of 50% inhibition of KIAA1363 was determined using FP-Rh as radioligand; in short: as §1
[2] = biological target: T2, Fatty-acid amide hydrolase 1 (Homo sapiens, UniProt O00519); assay: Inhibitory concentration of fatty acid amide hydrolase using FP-Rh radioligand; in short: as §1
T2 sequence (O00519 whole entry): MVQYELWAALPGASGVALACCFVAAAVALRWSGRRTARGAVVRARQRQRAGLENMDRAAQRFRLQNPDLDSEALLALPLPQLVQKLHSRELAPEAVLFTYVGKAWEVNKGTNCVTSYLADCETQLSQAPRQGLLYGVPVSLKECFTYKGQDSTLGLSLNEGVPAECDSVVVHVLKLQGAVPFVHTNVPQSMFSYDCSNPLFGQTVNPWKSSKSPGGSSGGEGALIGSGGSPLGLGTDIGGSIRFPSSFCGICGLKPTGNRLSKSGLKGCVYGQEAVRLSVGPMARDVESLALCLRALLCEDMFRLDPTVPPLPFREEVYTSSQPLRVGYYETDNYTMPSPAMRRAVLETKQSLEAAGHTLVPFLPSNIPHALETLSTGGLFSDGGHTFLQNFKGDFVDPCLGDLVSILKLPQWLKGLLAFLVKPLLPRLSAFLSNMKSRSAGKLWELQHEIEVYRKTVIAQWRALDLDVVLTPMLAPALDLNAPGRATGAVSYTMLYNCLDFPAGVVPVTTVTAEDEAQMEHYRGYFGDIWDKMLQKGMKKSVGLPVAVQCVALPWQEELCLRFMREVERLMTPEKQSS

[3] = biological target: T3, Fatty-acid amide hydrolase 1 (Mus musculus, UniProt O08914); assay: Inhibitor affinity towards enzymes of class serine hydrolase was determined using biotin or fluorescent as radioligand (FP-biotin or FP-Rh)
T3 sequence (O08914 whole entry): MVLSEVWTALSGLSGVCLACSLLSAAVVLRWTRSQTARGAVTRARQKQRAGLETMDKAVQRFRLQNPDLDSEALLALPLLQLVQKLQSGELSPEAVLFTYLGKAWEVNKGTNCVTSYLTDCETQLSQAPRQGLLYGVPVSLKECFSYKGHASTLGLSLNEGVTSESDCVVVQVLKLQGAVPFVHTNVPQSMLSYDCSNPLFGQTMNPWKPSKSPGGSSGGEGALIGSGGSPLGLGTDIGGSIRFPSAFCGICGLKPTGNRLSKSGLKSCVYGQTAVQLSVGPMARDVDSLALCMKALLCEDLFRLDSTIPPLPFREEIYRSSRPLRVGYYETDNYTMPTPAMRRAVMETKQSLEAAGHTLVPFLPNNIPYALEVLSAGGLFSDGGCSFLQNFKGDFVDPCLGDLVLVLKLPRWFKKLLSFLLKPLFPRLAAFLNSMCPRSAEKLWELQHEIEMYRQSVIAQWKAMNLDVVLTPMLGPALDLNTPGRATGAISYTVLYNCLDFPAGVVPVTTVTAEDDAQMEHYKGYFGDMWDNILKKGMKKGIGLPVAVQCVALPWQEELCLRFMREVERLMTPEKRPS

IC50 (Liver carboxylesterase 1) | IC50 [1] | IC50 [2] | Ki [3] | SMILES
3 nM | 20000 nM | 0.3 nM | 0.28 nM | O=C(CCCCCCc1ccccc1)c1nc2ncccc2o1
– | – | – | 0.85 nM | O=C(CCCCCc1ccccc1)c1nnc(-c2cccnc2)o1
1000 nM | > 100000 nM | 8 nM | 7.5 nM | O=C(CCCCCCCc1ccccc1)c1ncc(-c2ccccn2)o1
100 nM | > 100000 nM | 20 nM | 1 nM | O=C(CCCCCCc1ccccc1)c1nnc(-c2cccnc2)o1
5 nM | 20000 nM | 0.3 nM | 0.39 nM | O=C(CCCCCCCc1ccccc1)c1nc2ncccc2o1
5 nM | 10000 nM | 0.1 nM | 0.52 nM | O=C(CCCCCCCCc1ccccc1)c1nc2ncccc2o1
1 nM | 10000 nM | 1 nM | 0.2 nM | O=C(CCCCCc1ccccc1)c1nc2ncccc2o1
200 nM | > 100000 nM | 100 nM | 11 nM | O=C(CCCCCc1ccccc1)c1ncc(-c2ccccn2)o1
– | – | – | 0.56 nM | O=C(CCCCCCc1ccccc1)c1nnc(-c2ccco2)o1
– | > 100000 nM | – | – | O=C(CCCCCCc1ccccc1)c1ncc(-c2ccccn2)o1
200 nM | 60000 nM | 0.6 nM | – | O=C(CCCCCCCc1ccccc1)c1nnc(-c2ccccn2)o1
140 nM | 90000 nM | 1 nM | – | O=C(CCCCCCc1ccccc1)c1nnc(-c2ccccn2)o1
30 nM | 50000 nM | 4 nM | – | O=C(CCCCCc1ccccc1)c1nnc(-c2ccccn2)o1
20 nM | > 100000 nM | 10000 nM | 220 nM | O=C(CCCCCc1ccccc1)c1nc2ccccc2o1

Further lines, the compound ahead of its results:

SMILES | IC50 (Liver carboxylesterase 1) | IC50 [1] | IC50 [2] | Ki [3]
CCCCCCCC/C=C\CCCCCCCC(=O)c1ncc(-c2ccccc2)o1 | 50000 nM | > 100000 nM | 5000 nM | 320 nM
CCCCCCCC/C=C\CCCCCCCC(=O)c1ncc(-c2ccccn2)o1 | 50000 nM | > 100000 nM | 200 nM | 18 nM
CCCCCCCCCCCCCCCCCC(=O)C(F)(F)F | 4600 nM | 6600 nM | 6400 nM | 240 nM
O=C(CCCCCCCCc1ccccc1)c1nnc(-c2ccccn2)o1 | 500 nM | 3000 nM | 0.8 nM | 0.85 nM and 0.83 nM
O=C(CCCCCCc1ccccc1)C(F)(F)F | 1 nM | 200 nM | 5000 nM | 100 nM
CCCCCCCC/C=C\CCCCCCCC(=O)c1ncco1 | 9000 nM | > 100000 nM | 2000 nM | 100 nM
CCCCCCCC/C=C\CCCCCCCC(=O)c1nnc(-c2ccccc2)o1 | 20000 nM | > 100000 nM | 200 nM | 16 nM
CCCCCCCC/C=C\CCCCCCCC(=O)c1nnco1 | – | – | – | 90 nM
CCCCCCCCCCCC(=O)C(F)(F)F | 70 nM | 500 nM | 10000 nM | 140 nM
CCCCCCCCCC(=O)C(F)(F)F | 10 nM | 400 nM | 10000 nM | 130 nM
CCCCCCCC/C=C\CCCCCCCC(=O)c1nc2ncccc2o1 | 1000 nM | 60000 nM | 40 nM | 2.3 nM
CCCCCCCC/C=C\CCCCCCCC(=O)c1nc2ccccc2o1 | 10000 nM | > 100000 nM | 10000 nM | 370 nM
O=C(CCCCCc1ccccc1)C(F)(F)F | 0.5 nM | 800 nM | 5000 nM | 170 nM
O=C(CCCCCCc1ccccc1)c1nnc(-c2ccccc2)o1 | – | – | – | 2 nM
O=C(CCCCCCc1ccccc1)c1nnc(-c2ccncc2)o1 | 30 nM | > 100000 nM | 20 nM | 1 nM
CCCCCCCC/C=C\CCCCCCCC(=O)c1nnc(-c2ccccn2)o1 | 20000 nM | > 100000 nM | 4 nM | 3 nM
O=C(CCCCCCCc1ccccc1)c1nnc(-c2ccco2)o1 | – | – | – | 0.29 nM
O=C(CCCCCCCCc1ccccc1)c1ncc(-c2ccccn2)o1 | 6000 nM | > 100000 nM | 30 nM | 7.8 nM
CCCCCCCC/C=C/CCCCCCCC(=O)C(F)(F)F | 5000 nM | 1000 nM | 5000 nM | 80 nM
O=C(CCCCCCCc1ccccc1)C(F)(F)F | 5 nM | 200 nM | 2000 nM | 25 nM
CCCCCCCC(=O)C(F)(F)F | 2 nM | 1500 nM | 30000 nM | 1200 nM
